Experiment [1] is described as follows: S. cerevisiae growth inhibition in permissive medium (OD615), pilot counter-assay for S. cerevisiae lifespan shortening project, permissive growth control (AID 705;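 active = growth inhibition above 25% in both replicates, a cutoff set 3 SD above the mean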). As to conditions: OD615, 24 h, at 10 µM, stronger effect = higher value. The method in brief: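 System: Engineered DeaD yeast | Buffer or medium: SC raffinose/galactose permissive medium | Incubation: Cells pre-grown 4 h, then 24 h compound exposure, 30 °C humidified | Measured by: Absorbance (optical density) at 615 nm | Read-out: Reduction in yeast growth (OD615)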

Experiment [2] can be described thus: S. cerevisiae growth inhibition in restrictive medium, OD615, pilot screen, restrictive growth control, yeast lifespan reduction project (AID 706;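 active = growth inhibition above a set limit, 3 SD over mean compound inhibition, in both replicates, cut at about 43% in these data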;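 note: modified DeaD lifespan yeast strain shifted to restrictive glucose medium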). As to conditions: OD615, 48 h, at 10 µM, stronger effect = higher value. The method in brief:
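Material: modified S. cerevisiae; Medium: glucose-based CSMM-D restrictive medium; Compound dosing: one concentration, 10 µM final, 0.25% DMSO; Incubation: 48 h compound exposure at 30 °C; Measured by: OD615.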

The nature of experiment [3]: doxorubicin toxicity protection in MRP-1 cells – H69AR cells, CellTiter-Glo, duplicate, MRP-1 activator project, pilot screen (AID 807;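 active = viability increase at or above a cutoff of the median across tested compounds plus 3 SD, cut at about 8.5% in these data, passing the limit was not always enough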;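 note: compound pretreatment 18-22 h then 72 h combined with doxorubicin; 0% = doxorubicin alone and 100% = vehicle without doxorubicin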). As to conditions: H69AR viability with doxorubicin, CellTiter-Glo luminescence; at 10 µM; stronger effect = higher value. (Cellular ATP, detected with luciferase, serves as a proxy for viable cell number.)
Experiment [4] can be described thus: viability of HCT116 without oncogenic beta-catenin – human colon tumor cells, pilot screen (AID 823;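 active = cell viability at or below a set limit in both duplicate runs, the limit being the all-compound median minus 4 SD, cut at about 23% in these data, passing the limit was not always enough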;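 note: 0% = wells killed by 20 µM Hyamine and 100% = untreated DMSO cell wells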). As to conditions: HCT116 beta-catenin knockout viability, CellTiter-Glo, 60 h; at 10 µM; stronger effect = lower value.
A short description of experiment [5]: viability of PTEN-null HCT116 cells – cell-based, HCT116 clonal line, CellTiter-Glo, pilot screen (AID 824;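 active = viability at or below 27.92% in each of two runs, the all-compound median minus 4 SD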;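 note: 0% = 20 µM Hyamine control and 100% = vehicle cell control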). As to conditions: HCT116 PTEN-deleted viability, 60 h, at 10 µM, stronger effect = lower value.
Experiment [6] can be described thus: RAM pathway blockade in budding yeast – dse1pr::URA3 reporter, 5-FOA selection, pilot screen (AID 869;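 active = inhibition over a set limit, the all-compound mean plus 3 SD, in both replicate runs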;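 note: 0% = DMSO wells with no growth and 100% = 10 µM 1-NA-PP1 with full growth; RAM network block rescues cells from 5-FOA so hits raise OD615 growth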). As to conditions: S. cerevisiae dse1pr::URA3 5-FOA growth, OD615, 2 d; at 10 µM; stronger effect = higher value; strain carries analog-sensitive mutant Cbk1 kinase.
Experiment [7] in a line: RAM signaling pathway blockade in yeast – S. cerevisiae, Pdr1DBD-CYC8 efflux-inhibited sensitized strain, primary screen (AID 1298).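 Note: 0% = DMSO untreated cells without growth and 100% = 10 µM 1-NA-PP1 full growth; higher means more yeast growth rescued from 5-FOA killing.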 As to conditions: S. cerevisiae cbk1-as DSE1-URA3 strain, 5-FOA growth OD615, 2 d; at 50 µM; stronger effect = higher value.

Unmarked numbers belong to inactive results. Records with an inconclusive call do not appear. Active and inactive are the calls of the source.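 Rule for the calls, unless noted: active = RAM network inhibition above 8.4% in each of two replicates, 3 SD over the compound average; inconclusive = above 8.4% inhibition in only one replicate; inactive = 8.4% inhibition or less in each replicate.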

Turning to `CCn1c(=O)c2cc(C(=O)N3CCN(C(=O)c4ccco4)CC3)sc2c2ccccc21`, the growth inhibition in experiment [1] is -1.96%; in experiment [2], -0.815%. The viability increase in experiment [3] was -3.68%. Besides, the values for the viability in experiment [4] and in experiment [5] were 84% and 86.3%, respectively. The inhibition in experiment [6] is 2.02%. The RAM network inhibition in experiment [7] is 7.64%.
Regarding `Cc1ccc(S(=O)(=O)/N=C(/Nc2nc(C)cc(C)n2)N2CCOCC2)cc1`, the growth inhibition is -0.825% in experiment [1] and -15.5% in experiment [2]. Besides, in experiment [3], the viability increase was -3.21%. Besides, the viability in experiment [4] is 98.7%; in experiment [5], 97.4%. Moreover, in experiment [6], the inhibition was 1.6%. In addition, the RAM network inhibition in experiment [7] was 4.96%.
On to `Cn1c(=O)[nH]c(=O)c2c1nc(CN1CCOCC1)n2Cc1ccc(F)cc1`, for which the results for the growth inhibition in experiment [1] and in experiment [2] were -6.42% and -18.4%, respectively. In experiment [3], the viability increase is -3.24%. Moreover, the viability in experiment [4] was 98.5%; in experiment [5] it was 93.4%. Moreover, the inhibition in experiment [6] was 2.65%. Further, the RAM network inhibition in experiment [7] is 2.15%.
Take `O=C(Oc1c(Cl)cc(Cl)c2cccnc12)N1CCOCC1`: the growth inhibition was -1.54% in experiment [1] and 2.49% in experiment [2]. In experiment [3], the viability increase is -2.13%. In addition, the viability was 99.7% in experiment [4] and 95.3% in experiment [5]. In experiment [6], the inhibition was 0.74%. In experiment [7], the RAM network inhibition was 0.25%.
Turning to `O=C(O)c1ccc(NS(=O)(=O)c2cccc3cccnc23)cc1`, the growth inhibition in experiment [1] is -2.47%; in experiment [2] it was 7.28%. In addition, the viability increase in experiment [3] is -0.56%. Further, the results for the viability in experiment [4] and in experiment [5] were 102% and 94.1%, respectively. Further, the inhibition in experiment [6] is 2.25%. The RAM network inhibition in experiment [7] is 1.04%.
As for `Cn1c2c(c(=O)n(C)c1=O)CN(Cc1ccco1)CN2`, the values for the growth inhibition in experiment [1] and in experiment [2] were -2% and 5.18%, respectively. In experiment [3], the viability increase was -2.84%. The viability was 95.2% in experiment [4] and 97.7% in experiment [5]. Besides, the inhibition in experiment [6] was -0.115%. The RAM network inhibition in experiment [7] is -0.06%.
Turning to `c1cnn(-c2nc(N3CCOCC3)nc(N3CCOCC3)n2)c1`, the growth inhibition in experiment [1] is 0.06%; in experiment [2], 7.23%. Besides, in experiment [3], the viability increase was -5.18%. Moreover, the values for the viability in experiment [4] and in experiment [5] were 67.1% and 72.9%, respectively. Also, the inhibition in experiment [6] is 1.96%. For the same compound, in experiment [7], the RAM network inhibition was -2.04%.
Take `CC(NC(=O)Cn1cc2c(n1)CCCCC2)c1ccccc1` (centres undefined): the growth inhibition in experiment [1] is -0.875%; in experiment [2], 2.88%. The viability increase in experiment [3] was 3.53%. Also, the viability in experiment [4] is 101%; in experiment [5], 100%. The inhibition in experiment [6] was -0.32%. For the same compound, the RAM network inhibition in experiment [7] is 0.87%.
Turning to `O=C(Nc1ccc(SC(F)F)cc1)C1=COCCO1`, the growth inhibition is -0.035% in experiment [1] and 10.5% in experiment [2]. Moreover, the viability increase in experiment [3] is 2.59%. Besides, the viability in experiment [4] was 93.8%; in experiment [5], 90.1%. Moreover, the inhibition in experiment [6] is 1.4%. The RAM network inhibition in experiment [7] is 5.17%.
Take `Cn1c(CCNC(=O)C(C)(C)C)nc2ccccc21`: the results for the growth inhibition in experiment [1] and in experiment [2] were -4.42% and -7.26%, respectively. Besides, in experiment [3], the viability increase was 0.98%. The viability is 95.3% in experiment [4] and 98.5% in experiment [5]. Moreover, in experiment [6], the inhibition was 2.58%. Besides, in experiment [7], the RAM network inhibition is 4.43%.
Consider `CCn1c(=NC(=O)CN2C(=O)CCC2=O)sc2c(OC)ccc(OC)c21`, for which the results for the growth inhibition in experiment [1] and in experiment [2] were -5.83% and -14.7%, respectively. Besides, the viability increase in experiment [3] was -2.94%. Moreover, the values for the viability in experiment [4] and in experiment [5] were 87.4% and 96%, respectively. For the same compound, in experiment [6], the inhibition is 2.75%. Moreover, the RAM network inhibition in experiment [7] is 6.17%.
Consider `O=C(C1CCCCC1)N1CCN(c2ncccn2)CC1`, for which the growth inhibition is -3.77% in experiment [1] and -0.05% in experiment [2]. The viability increase in experiment [3] was 0.21%. Further, the viability is 101% in experiment [4] and 102% in experiment [5]. Besides, the inhibition in experiment [6] is 1.31%. In experiment [7], the RAM network inhibition is 2.41%.
As to `CC1CC(C)CN(C(=O)C(NS(=O)(=O)c2ccc3c(c2)oc(=O)n3C)C(C)C)C1` (centres undefined), the growth inhibition was -16% in experiment [1] and -5.28% in experiment [2]. Also, the viability increase in experiment [3] is -2.67%. Further, the viability in experiment [4] is 103%; in experiment [5], 93.6%. Further, the inhibition in experiment [6] is -0.355%. Further, the RAM network inhibition in experiment [7] is 6.92%.
Take `COc1ccc(C2CCCN2C(=O)Nc2ccc(F)cc2)cc1OC` (centres undefined): the growth inhibition in experiment [1] was -6.66%; in experiment [2] it was -5.24%. Also, in experiment [3], the viability increase is 1.33%. The viability was 98.8% in experiment [4] and 88.2% in experiment [5]. Also, the inhibition in experiment [6] was 2.6%. Also, in experiment [7], the RAM network inhibition is 3.45%.
As for `COC(=O)c1ccc2c(c1)N(Cc1cc(C)ccc1C)C(=O)c1ccccc1S2=O` (centres undefined), the growth inhibition in experiment [1] is -0.815%; in experiment [2], -2.77%. In addition, the viability increase in experiment [3] is -2.53%. Also, the viability in experiment [4] was 96.8%; in experiment [5], 91.9%. Moreover, in experiment [6], the inhibition is 0.92%. In addition, the RAM network inhibition in experiment [7] is 3.53%.
Take `COc1ccc(C2CC(c3ccc(Cl)cc3)n3nc(N)nc3N2)cc1` (centres undefined): the growth inhibition in experiment [1] is -5.72%; in experiment [2], 10.7%. Moreover, the viability increase in experiment [3] is 2.46%. Further, the figures for the viability in experiment [4] and in experiment [5] were 100% and 95.1%, respectively. The inhibition in experiment [6] is 3.23%. Besides, the RAM network inhibition in experiment [7] was 4.44%.
As for `c1ccc(-c2csc3nnc(SCc4ccc5c(c4)OCO5)n23)cc1`, the growth inhibition is 22.1% in experiment [1] and 64.5% (active) in experiment [2]. Further, the viability increase in experiment [3] was -2.01%. Also, the viability is 93.2% in experiment [4] and 82.7% in experiment [5]. The inhibition in experiment [6] is 0.87%. For the same compound, the RAM network inhibition in experiment [7] is 3.09%.

The term viability denotes a read-out of living cells in per cent, often relative to untreated cells. The term inhibition denotes the relative decrease from the control value, in per cent.

For the origin of these results see PubChem BioAssay.
